Reference: article PMC11995402 (ACS infectious diseases, 2025)
Values after ≈ are worked out from the molar mass of the structure shown. Read-outs that look alike come from different tables or passages of the source.

Key:
[1] = test system: T. muris; design: species or system mice; details: mouse, in vivo, po, 100 mg/kg/day
[2] = test system: HepG2 cells; assay: HepG2 MTT viability assay; details: read-out: HEPG2 cells CC50 μM (95% CI) 24 h; MTT viability, 24 h
[3] = kinetic solubility in simulated gastric and intestinal fluid; format: physicochemical
[4] = biological target: AAK1 (Homo sapiens, UniProt Q2M2I8); assay: SelectScreen kinase panel, AAK1; format: biochemical; details: 500 nM
[5] = biological target: T1, STK17A (Homo sapiens, UniProt Q9UEE5); assay: SelectScreen kinase panel, STK17A; format: biochemical; details: 500 nM
T1 sequence (Q9UEE5 1-414): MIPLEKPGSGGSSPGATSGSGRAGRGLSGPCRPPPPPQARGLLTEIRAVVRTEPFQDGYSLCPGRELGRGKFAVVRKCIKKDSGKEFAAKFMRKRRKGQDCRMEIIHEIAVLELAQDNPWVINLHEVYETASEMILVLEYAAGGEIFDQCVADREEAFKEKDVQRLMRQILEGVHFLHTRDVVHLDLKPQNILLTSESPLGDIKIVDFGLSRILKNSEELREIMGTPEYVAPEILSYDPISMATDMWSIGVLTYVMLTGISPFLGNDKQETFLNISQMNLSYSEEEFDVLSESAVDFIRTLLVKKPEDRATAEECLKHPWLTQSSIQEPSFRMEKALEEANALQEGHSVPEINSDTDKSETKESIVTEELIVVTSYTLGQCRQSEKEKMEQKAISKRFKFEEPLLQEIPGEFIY

[6] = test system: whipworms; assay: whipworm motility recovery after drug removal; format: cell-based; details: 60 μM for 24 h, motility recorded 4 and 24 h after removal
How it was run: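 Adult T. muris harvested 35 days post-inoculation from Stat6−/− mice, one worm per well in RPMI 1640 (pH 7.2) with 5% FBS, penicillin, streptomycin and amphotericin, at 37 °C and 5% CO2. Worms were exposed to test compound for 24 h, washed, and moved to fresh drug-free medium. Motility inhibition was scored relative to DMSO (0%) after exposure and again 4 and 24 h later.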

[7] = biological target: T2, MAPK15 (ERK7) (Homo sapiens, UniProt Q8TD08); assay: SelectScreen kinase panel, MAPK15; format: biochemical; details: 500 nM
T2 sequence (Q8TD08 1-544): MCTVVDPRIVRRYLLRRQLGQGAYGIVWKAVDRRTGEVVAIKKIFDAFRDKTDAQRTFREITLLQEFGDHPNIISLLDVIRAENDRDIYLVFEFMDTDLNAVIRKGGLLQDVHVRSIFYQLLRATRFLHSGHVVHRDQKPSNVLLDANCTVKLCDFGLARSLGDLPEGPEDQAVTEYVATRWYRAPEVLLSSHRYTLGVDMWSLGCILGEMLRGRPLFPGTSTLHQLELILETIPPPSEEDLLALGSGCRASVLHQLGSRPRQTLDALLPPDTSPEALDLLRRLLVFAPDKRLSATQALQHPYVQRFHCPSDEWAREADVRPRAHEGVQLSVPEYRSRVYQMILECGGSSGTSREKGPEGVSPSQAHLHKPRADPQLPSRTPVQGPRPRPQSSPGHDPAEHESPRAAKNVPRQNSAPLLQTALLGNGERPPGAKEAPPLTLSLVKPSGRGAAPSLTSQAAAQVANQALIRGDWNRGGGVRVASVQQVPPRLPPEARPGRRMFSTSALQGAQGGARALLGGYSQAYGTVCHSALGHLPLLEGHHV

[8] = biological target: T3, GSG2 (haspin) (Homo sapiens, UniProt Q8TF76); assay: SelectScreen kinase panel, GSG2; format: biochemical; details: 500 nM
T3 sequence (Q8TF76 1-798): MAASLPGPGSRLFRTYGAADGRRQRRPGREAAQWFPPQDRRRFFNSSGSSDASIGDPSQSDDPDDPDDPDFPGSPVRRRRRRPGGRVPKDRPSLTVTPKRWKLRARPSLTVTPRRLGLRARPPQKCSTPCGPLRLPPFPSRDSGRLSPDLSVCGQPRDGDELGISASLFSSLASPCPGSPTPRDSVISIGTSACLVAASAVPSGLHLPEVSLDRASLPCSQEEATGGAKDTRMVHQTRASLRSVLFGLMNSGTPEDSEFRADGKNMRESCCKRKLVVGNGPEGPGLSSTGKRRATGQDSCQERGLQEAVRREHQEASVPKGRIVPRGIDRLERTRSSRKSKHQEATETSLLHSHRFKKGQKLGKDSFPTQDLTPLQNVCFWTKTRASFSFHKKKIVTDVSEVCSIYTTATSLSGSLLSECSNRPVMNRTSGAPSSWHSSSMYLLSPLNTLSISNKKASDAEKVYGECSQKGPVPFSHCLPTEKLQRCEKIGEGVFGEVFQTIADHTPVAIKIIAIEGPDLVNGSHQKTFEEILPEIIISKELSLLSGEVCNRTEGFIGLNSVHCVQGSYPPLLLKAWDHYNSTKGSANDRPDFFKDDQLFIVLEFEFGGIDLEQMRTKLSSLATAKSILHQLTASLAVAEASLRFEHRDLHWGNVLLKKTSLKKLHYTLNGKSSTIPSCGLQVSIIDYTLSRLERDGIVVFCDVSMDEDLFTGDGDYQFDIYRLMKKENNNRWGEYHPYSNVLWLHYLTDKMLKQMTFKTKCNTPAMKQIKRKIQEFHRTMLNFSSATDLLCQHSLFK

[9] = test system: MDR1-MDCK II cells; details: MDCK-MDR1
[10] = test system: T. muris; assay: adult whipworm whole-worm motility inhibition assay; format: cell-based, Trichuris muris; details: for IC50: motility
[11] = biological target: T4, MYLK4 (Homo sapiens, UniProt Q86YV6); assay: SelectScreen kinase panel, MYLK4; format: biochemical; details: 500 nM
T4 sequence (Q86YV6 1-388): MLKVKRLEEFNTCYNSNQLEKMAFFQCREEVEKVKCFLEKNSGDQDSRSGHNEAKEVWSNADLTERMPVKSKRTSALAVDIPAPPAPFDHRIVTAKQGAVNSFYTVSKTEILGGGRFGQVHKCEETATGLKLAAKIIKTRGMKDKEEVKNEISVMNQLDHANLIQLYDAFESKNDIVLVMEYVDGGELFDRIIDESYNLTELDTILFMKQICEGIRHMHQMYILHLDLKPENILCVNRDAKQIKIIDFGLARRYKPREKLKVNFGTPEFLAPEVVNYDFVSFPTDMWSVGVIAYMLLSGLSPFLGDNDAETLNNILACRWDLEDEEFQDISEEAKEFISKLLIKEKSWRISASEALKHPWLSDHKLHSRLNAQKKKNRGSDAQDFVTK

[12] = test system: A. ceylanicum; assay: in vivo efficacy in A. ceylanicum-infected hamsters; details: 100 mg/kg/day for three days, oral
[13] = test system: A. ceylanicum; assay: adult hookworm whole-worm motility inhibition assay; format: cell-based, Ancylostoma ceylanicum; details: motility
[14] = biological target: PIM-3 (Homo sapiens, UniProt Q86V86); assay: SelectScreen kinase panel, PIM-3; format: biochemical; details: 500 nM

AAK1, sequence (Q2M2I8 whole entry): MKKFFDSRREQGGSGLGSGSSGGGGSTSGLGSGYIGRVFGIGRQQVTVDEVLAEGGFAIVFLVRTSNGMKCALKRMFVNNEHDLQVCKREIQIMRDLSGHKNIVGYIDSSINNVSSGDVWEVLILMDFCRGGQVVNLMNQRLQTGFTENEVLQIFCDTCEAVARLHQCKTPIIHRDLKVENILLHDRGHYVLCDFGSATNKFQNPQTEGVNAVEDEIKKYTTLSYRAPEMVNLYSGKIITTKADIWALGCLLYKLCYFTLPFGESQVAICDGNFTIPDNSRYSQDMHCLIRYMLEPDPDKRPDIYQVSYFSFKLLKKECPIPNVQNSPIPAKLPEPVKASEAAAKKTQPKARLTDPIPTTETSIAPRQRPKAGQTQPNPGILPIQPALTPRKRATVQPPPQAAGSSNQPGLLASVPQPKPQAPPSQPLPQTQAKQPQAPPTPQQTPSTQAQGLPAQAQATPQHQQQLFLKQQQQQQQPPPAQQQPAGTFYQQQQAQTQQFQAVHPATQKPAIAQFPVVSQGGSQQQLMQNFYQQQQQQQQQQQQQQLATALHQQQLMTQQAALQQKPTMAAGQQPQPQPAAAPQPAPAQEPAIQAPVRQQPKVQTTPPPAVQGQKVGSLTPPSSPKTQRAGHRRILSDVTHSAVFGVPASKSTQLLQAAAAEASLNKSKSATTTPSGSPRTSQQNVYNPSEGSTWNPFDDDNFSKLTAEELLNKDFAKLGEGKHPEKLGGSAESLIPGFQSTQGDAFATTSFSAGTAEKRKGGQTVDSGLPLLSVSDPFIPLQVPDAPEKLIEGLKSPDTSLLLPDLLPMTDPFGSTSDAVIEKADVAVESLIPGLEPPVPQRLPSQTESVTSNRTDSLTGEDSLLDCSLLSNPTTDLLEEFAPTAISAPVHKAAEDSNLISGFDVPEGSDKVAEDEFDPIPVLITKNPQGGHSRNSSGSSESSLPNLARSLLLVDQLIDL

In the case of `CN1CCCN(C(=O)c2cccc(-c3ccc(/C=C4/C(=O)Nc5ccc(Cl)cc54)o3)c2)CC1` [CX-6258], the “health, vitality and body weight of treated animals” value [1] was “did not affect the visually observed health and vitality of treated animals, nor were any changes in body weight”, the CC50 [2] was 37.5 µM and the “kinetic solubility μM” value ([3]; SGF (pH = 1.2)) was 151 µM (≈ 69.8 µg/mL). For the same compound, the “kinetic solubility μg/mL” value ([3]; SGF (pH = 1.2)) was 69.7 µg/mL (≈ 151 µM), the “times more soluble in SGF than in SIF” value ([3]; SGF pH 1.2 versus SIF pH 6.8) was “approximately 30 times” and the “kinetic solubility μM” value ([3]; SIF (pH = 6.8)) was 5.05 µM (≈ 2.33 µg/mL). For the same compound, the “kinetic solubility μg/mL” value ([3]; SIF (pH = 6.8)) was 2.33 µg/mL (≈ 5.04 µM), the “kinase inhibition AAK1” value [4] was “over 80%” and the “kinase inhibition STK17A” value [5] was “over 80%”. For the same compound, the “recovery of whipworm motility after removing the drug” value [6] was “no recovery in whipworm motility”, the “kinase inhibition MAPK15 (ERK7)” value [7] was “over 80%” and the “kinase inhibition GSG2 (haspin)” value [8] was “over 80%”. For the same compound, the “Rank Papp” value [9] was “low”, the “mean Papp A to B” value [9] was 0.049 10^−6 cm/s and the “mean Papp B to A” value [9] was 0.0897 10^−6 cm/s. For the same compound, the “mean solution recovery % A to B” value [9] was 5.4%, the “mean solution recovery % B to A” value [9] was 20.2% and the “worm motility inhibition (in words)” value ([10]; adult T. muris, 30 μM (Figure 1)) was “excellent inhibition”. The motility inhibition ([10]; adult T. muris, 30 μM, relative to DMSO controls) was 100%, the IC50 ([10]; read-out: T. muris IC50 μM (95% CI) 24 h, 24 h) was 17.8 µM and the IC50 ([10]; read-out: T. muris IC50 μM (95% CI) 48 h, 48 h) was 14.7 µM. For the same compound, the “kinase inhibition MYLK4” value [11] was “over 80%”, the “reduction of egg number or worm burden (in words)” value [12] was “did not reduce egg number or worm burden” and the IC50 ([13]; read-out: A. ceylanicum IC50 μM (95% CI) 24 h, 24 h) was 31.6 µM. The IC50 ([13]; read-out: A. ceylanicum IC50 μM (95% CI) 48 h, 48 h) was 5.5 µM and the “kinase inhibition PIM-3” value [14] was “over 80%”.
